Reference: ChEMBL document CHEMBL1122961 (J Med Chem, 1985)
Active and inactive are the calls of the source. The rule behind the calls is not given here.

Tests used:
[1] = system: Rattus norvegicus; assay: In vivo inhibitory activity against ovum implantation in female rat after subcutaneous administration; type: functional; settings: sc, read-out: ID50 (the source's name)
Outline: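 Adult proestrus Ivanovas female rats mated with fertile males; sperm-positive females randomised next morning (day 1), 4-10 per group. Single subcutaneous dose on day 5; killed day 12, uteri inspected for fetuses or implantation sites, absence counted as inhibition.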

[2] = system: Rattus norvegicus; assay: In vivo inhibitory activity against basal prolactin in male rat after subcutaneous administration; type: functional; settings: sc, read-out: ID50 (the source's name)
Outline: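 Male rats given one subcutaneous injection and decapitated 4 h later; trunk blood serum collected. One to three groups of three rats per dose, sera of three rats pooled equally. Prolactin measured by double-antibody RIA, expressed against NIH rat Prl RP-1 standard. Dose giving 50% serum prolactin reduction estimated graphically.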

[3] = system: Rattus norvegicus; assay: In vivo inhibitory against lactation in female rat after peroral administration; type: functional; settings: po, read-out: ID50 (the source's name)
Outline: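 […] rats dosed once daily from day 5 to 8. Nursing behaviour checked daily; dams losing more than two pups excluded.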

[4] = target: Serotonin (5-HT) receptor; assay: In vitro inhibitory activity against serotonin receptor from whole rat brain using [3H]5-HT as radioligand
[5] = target: Serotonin (5-HT) receptor; assay: In vitro inhibitory activity against serotonin receptor from rat frontal cortex using [3H]spiperone as radioligand; type: tissue-based
[6] = target: T1, Adrenergic receptor alpha-1 (Rattus norvegicus, UniProt P15823+P23944+P43140); assay: In vitro inhibitory activity against alpha-1 adrenergic receptor from whole rat brain using [3H]WB-4101 as radioligand
T1 sequence (P15823 whole entry): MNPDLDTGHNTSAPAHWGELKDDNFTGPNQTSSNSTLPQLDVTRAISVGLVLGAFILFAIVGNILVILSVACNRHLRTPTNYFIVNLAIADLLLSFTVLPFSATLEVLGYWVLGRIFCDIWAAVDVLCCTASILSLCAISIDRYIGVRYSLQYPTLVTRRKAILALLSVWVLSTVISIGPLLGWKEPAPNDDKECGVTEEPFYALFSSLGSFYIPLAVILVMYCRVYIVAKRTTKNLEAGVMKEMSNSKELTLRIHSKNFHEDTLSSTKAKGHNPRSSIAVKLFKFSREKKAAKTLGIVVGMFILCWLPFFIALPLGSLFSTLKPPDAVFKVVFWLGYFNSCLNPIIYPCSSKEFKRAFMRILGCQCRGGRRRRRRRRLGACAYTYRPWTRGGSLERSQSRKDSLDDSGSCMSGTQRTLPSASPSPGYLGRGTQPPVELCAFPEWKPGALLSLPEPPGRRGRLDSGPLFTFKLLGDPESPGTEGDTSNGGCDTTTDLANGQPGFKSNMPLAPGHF
T1 sequence (P23944 whole entry): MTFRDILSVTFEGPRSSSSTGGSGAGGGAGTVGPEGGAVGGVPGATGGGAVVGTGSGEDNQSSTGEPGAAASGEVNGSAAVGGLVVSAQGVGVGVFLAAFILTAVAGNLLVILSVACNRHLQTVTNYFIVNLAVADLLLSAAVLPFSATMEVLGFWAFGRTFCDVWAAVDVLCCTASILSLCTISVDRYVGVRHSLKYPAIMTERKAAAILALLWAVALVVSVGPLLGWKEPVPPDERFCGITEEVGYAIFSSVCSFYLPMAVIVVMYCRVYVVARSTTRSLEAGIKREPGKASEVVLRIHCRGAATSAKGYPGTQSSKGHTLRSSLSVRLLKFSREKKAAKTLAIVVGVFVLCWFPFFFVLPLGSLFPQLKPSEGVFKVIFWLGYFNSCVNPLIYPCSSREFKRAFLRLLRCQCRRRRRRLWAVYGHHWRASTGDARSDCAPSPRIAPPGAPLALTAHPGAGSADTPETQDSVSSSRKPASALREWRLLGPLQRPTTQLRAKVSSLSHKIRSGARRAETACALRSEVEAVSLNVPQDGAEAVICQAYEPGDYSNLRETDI
T1 sequence (P43140 whole entry): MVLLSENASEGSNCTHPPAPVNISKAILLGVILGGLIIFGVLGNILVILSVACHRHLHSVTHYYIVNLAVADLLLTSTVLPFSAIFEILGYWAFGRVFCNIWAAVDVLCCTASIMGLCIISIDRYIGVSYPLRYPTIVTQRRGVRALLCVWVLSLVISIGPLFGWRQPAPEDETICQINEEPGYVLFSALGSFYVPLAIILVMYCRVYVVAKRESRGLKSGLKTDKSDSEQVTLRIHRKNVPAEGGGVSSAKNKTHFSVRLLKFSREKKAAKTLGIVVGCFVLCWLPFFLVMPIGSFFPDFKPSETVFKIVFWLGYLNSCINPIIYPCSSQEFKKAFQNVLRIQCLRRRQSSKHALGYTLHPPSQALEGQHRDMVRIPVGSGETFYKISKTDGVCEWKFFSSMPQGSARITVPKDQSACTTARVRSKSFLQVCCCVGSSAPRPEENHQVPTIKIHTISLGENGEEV
Outline: (§1)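 Displacement binding on brain homogenates as earlier described; four to six test concentrations typically, each incubated in triplicate. IC50 in nM derived by appropriately weighted regression analysis.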

[7] = system: Rattus norvegicus; assay: In vivo against inhibitory against lactation in female rat after peroral administration; i = No effect; type: functional, organism-based
[8] = system: Rattus norvegicus; assay: In vivo inhibitory activity against ovum implantation in female rat after subcutaneous administration; i = No effect; type: functional, organism-based
Outline: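 Adult proestrus Ivanovas female rats paired with males of proven fertility; sperm-positive next morning (day 1), randomised 4-10 per group. Single sc dose on day 5; killed day 12, uteri inspected for fetuses or implantation sites, none counting as inhibited.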

[9] = target: T2, Dopamine receptor (Bos taurus, UniProt Q95136+P20288); assay: In vitro inhibitory activity against dopamine receptor from calf caudate using [3H]dopamine as radioligand; type: protein assay; outline: as §1
[10] = target: T2, Dopamine receptor; assay: In vitro inhibitory activity against dopamine receptor from calf caudate using [3H]spiperone as radioligand; type: protein assay; outline: as §1
[11] = target: T3, Adrenergic receptor alpha-2 (Rattus norvegicus, UniProt P22086+P19328+P22909); assay: In vitro inhibitory activity against alpha-2 adrenergic receptor from rat brain minus cerebellum using [3H]clonidine as radioligand; type: tissue-based; outline: as §1
T3 sequence (P22086 whole entry): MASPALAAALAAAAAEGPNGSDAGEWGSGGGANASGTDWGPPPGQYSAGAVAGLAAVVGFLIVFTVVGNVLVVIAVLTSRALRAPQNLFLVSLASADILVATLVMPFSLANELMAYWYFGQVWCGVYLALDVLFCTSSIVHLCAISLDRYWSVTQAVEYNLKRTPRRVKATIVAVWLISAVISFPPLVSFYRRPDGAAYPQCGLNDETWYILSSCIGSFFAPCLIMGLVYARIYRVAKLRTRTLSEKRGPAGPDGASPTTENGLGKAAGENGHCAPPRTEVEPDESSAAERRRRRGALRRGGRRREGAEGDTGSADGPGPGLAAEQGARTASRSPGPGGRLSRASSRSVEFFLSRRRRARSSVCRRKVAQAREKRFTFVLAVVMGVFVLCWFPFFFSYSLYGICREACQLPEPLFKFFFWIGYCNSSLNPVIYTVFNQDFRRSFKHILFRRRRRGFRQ
T3 sequence (P19328 whole entry): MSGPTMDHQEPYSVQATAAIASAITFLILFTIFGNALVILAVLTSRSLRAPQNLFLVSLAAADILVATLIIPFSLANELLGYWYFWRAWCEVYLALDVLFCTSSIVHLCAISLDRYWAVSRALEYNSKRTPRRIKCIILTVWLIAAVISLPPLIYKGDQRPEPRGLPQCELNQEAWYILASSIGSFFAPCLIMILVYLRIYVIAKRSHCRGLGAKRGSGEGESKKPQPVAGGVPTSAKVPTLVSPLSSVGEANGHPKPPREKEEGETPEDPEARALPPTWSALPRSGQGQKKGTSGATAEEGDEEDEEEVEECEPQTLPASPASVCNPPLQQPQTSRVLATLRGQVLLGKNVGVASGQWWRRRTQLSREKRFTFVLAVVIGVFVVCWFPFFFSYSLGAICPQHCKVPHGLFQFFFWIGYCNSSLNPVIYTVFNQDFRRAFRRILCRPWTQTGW
T3 sequence (P22909 whole entry): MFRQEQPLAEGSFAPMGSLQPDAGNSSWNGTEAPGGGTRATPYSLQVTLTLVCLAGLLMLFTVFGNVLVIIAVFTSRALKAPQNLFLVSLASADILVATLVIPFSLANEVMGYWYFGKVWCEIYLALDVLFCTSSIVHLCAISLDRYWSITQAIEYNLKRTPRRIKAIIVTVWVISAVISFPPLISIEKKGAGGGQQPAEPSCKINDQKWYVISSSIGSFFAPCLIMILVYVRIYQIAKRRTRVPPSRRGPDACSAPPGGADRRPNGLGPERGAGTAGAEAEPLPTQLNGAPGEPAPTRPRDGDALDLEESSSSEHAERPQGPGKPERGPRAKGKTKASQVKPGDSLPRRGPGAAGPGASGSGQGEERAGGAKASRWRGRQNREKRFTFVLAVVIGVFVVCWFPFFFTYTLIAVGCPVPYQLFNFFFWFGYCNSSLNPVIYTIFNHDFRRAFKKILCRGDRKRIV

SMILES | ED50 [1] [mg/kg] | ED50 [2] [mg/kg] | ED50 [3] [mg/kg] | IC50 [4] [nM] | IC50 [5] [nM] | IC50 [6] [nM] | ID50 [7] | ID50 [8] | IC50 [9] [nM] | IC50 [10] [nM] | IC50 [11] [nM]
CCCN1CC(NS(=O)(=O)N(CC)CC)CC2Cc3c(O)cccc3CC21 (stereo not drawn) [QUINAGOLIDE] | 0.017 | 0.005 | 0.03 |  |  |  |  |  |  |  | 
CCN(CC)S(=O)(=O)N[C@H]1C[C@@H]2c3cccc4[nH]cc(c34)C[C@H]2N(C)C1 [ETISULERGINE] | 0.028 |  | 0.19 | > 5000 |  |  |  |  |  |  | 
CCCN1C[C@H](CSC)C[C@@H]2c3cccc4[nH]cc(c34)C[C@H]21 [PERGOLIDE] | 0.021 | 0.0013 |  | 385 | 140 | 550 |  |  |  |  | 
CN1CCc2cccc3c2[C@H]1Cc1ccc(O)c(O)c1-3 [APOMORPHINE] |  |  |  | > 10000 |  |  | inactive | inactive |  |  | 
CCCN1C[C@@H](CSC)C[C@@H]2Cc3c(O)cccc3C[C@H]21 | 0.018 | 0.004 | 0.058 | 2000 | 720 | 640 |  |  | 22 | 60 | 250
